Experimental data as given in PMC4361317 (Nuclear medicine and biology, 2014).
Entries after “also recorded” stand apart in the source; their conditions may differ. Where a SMILES comes first, the peptide text is derived from it. Bridges are numbered along the chain shown (N, C = ends). [ ]: non-standard residue; d: D form. Aoc = NCCCCCCCC(=O)O

Columns and labels:
[1] = biological target: MC1 receptor (Homo sapiens, UniProt Q01726); assay: In vitro competitive binding, MC1 receptor, M21 human melanoma cells, ^125I-
How it was run: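 Intact M21 cells (1.5×10^5/well) were incubated for 2 h at 37 °C with ~30,000 cpm 125I-(Tyr2)-NDP-MSH plus 10−12 to 10−5 M test compound. Medium was MEM with 25 mM HEPES pH 7.4, 0.2% BSA and 0.3 mM 1,10-phenanthroline. Cells were rinsed twice with ice-cold 0.2% BSA/0.01 M PBS pH 7.4, lysed in 1 N NaOH for 5 min and gamma counted. Triplicate; IC50 calculated.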

[2] = biological target: αvβ3 integrin receptor (Homo sapiens, UniProt P05106+P06756); format: binding
How it was run: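 M21 cells (1×10^5/well) were placed on 0.65 µm filter plates and incubated for 2 h at 25 °C with ~30,000 cpm 125I-echistatin and 10−11 to 10−4 M test compound. The binding medium was HEPES-buffered MEM pH 7.4 with BSA and phenanthroline. Bound and free ligand were separated by vacuum filtration with two ice-cold BSA/PBS pH 7.4 rinses, and the PVDF filters were gamma counted. Triplicate; IC50 calculated.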

[3] = system: M21 human melanoma-xenografted nude mice; details: mouse, in vivo; cited from earlier work

In the case of `CC(C)[C@H](NC(=O)[C@@H]1CCCN1C(=O)[C@H](CCCNC(=N)N)NC(=O)[C@H](CS)NC(=O)[C@H](Cc1c[nH]c2ccccc12)NC(=O)[C@H](CCCNC(=N)N)NC(=O)[C@@H](Cc1ccccc1)NC(=O)[C@H](Cc1c[nH]cn1)NC(=O)[C@H](CCC(=O)O)NC(=O)[C@H](CS)NC(=O)[C@H](CS)NC(=O)CCCCCCCNC(=O)[C@@H]1CC(=O)N[C@@H](CCCNC(=N)N)C(=O)NCC(=O)N[C@@H](CC(=O)O)C(=O)N[C@H](Cc2ccc(O)cc2)C(=O)N1)C(N)=O` [RGD-Aoc-(Arg^11)CCMSH] (RGD[dY]D[Aoc]CCEH[dF]RWCRPV-NH2; lactam N-5), the IC50 [1] is reported as 1.5 ± 0.2 nM, the “MC1 receptor binding affinity, compared with RGD-PEG2-(Arg^11)CCMSH” value ([1]; M21 cells) is reported as “stronger receptor binding affinity; also recorded: slightly stronger binding affinities” and the IC50 [2] is reported as 1130 ± 26 nM. The “binding affinity for αvβ3 integrin receptor (in words)” value ([2]; M21 cells) was “low micromolar range” and the “αvβ3 integrin receptor binding affinity, compared with RGD-PEG2-(Arg^11)CCMSH” value ([2]; M21 cells) was “stronger receptor binding affinity; also recorded: slightly stronger binding affinities”.
In the case of “cyclic(Arg-Gly-Asp-DTyr-Asp)-Lys-(^99mTc-[Cys^3,4,10, D-Phe^7, Arg^11]α-MSH3–13) (bicyclic or more) [^99mTc-RGD-Lys-(Arg^11)CCMSH]”, the “melanoma uptake relative to ^99mTc-RAD-Lys-(Arg^11)CCMSH” value [3] is listed as 2.5 times and the “melanoma uptake relative to ^99mTc-RGD-Lys-(Arg^11)CCMSHscramble” value [3] is listed as 2.2 times.
